Sampled rows, rich in hits. Any-hit rate of the full collection: about 1.5%.
HePTP inh: inhibitors of human HePTP phosphatase; P35236; recombinant HePTP phosphatase activity, OD absorbance; inhibition, % at 20 µM; hit rate 0.64% among 110,000; AID 521; in the data active means inhibition above about 50%;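 further: plate controls were vehicle for no effect and reference inhibitor for full effect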
PLK1 PBD inh: inhibitors of human Plk1 polo box domain binding. AID 693. Plk1 PBD phosphopeptide binding, fluorescence polarization. inhibition, %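 (tested at about 20 µM)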. P53350. hit rate 0.13% among 97,000; in the data active means inhibition above about 34%, passing the limit was not always enough
HEK293 NFkB inh: inhibitors of the PMA/ionomycin-induced NF-kB reporter in HEK293 cells; HEK-293 NF-kB luciferase reporter, luminescence; inhibition, % at 3 µM; hit rate 0.21% among 62,000; AID 465;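 active means inhibition above the mean of all tested compounds plus 3 SD, cut at about 40% in these data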;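 further: 0% = stimulated DMSO wells and 100% = 10 µM reference inhibitor 5653914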
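Timing: 1 h pretreatment, 16 h stimulation, 37 °C; system: HEK-293 cells with stable firefly luciferase reporter driven by four HIV NF-kB elements; doses: 3 µM once, 0.30% DMSO; measured by: luciferase luminescence; control set: DMSO and 10 µM reference inhibitor; repeats: single test; reagent: PMA plus ionomycin mix as NF-kB-activating stimulus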
PTK2B oligo ant: antagonists of human Pyk2 oligomerization. Q14289. AID 1347419. z-score (the deposit names both 25 µM and 10 µM). Q293 cells, Pyk2 FERM NanoBiT luminescence; active compounds read low. hit rate 0.83% among 99,000;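 active means Z-score of -3 or lower, scaled per plate to the spread of control and sample wells; inactive means z-score above -3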;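 further: negative z-score means lost luminescence so less FERM oligomerization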
AP ELISA ortho: alternative pathway complement inhibition, orthogonal assay; Human serum alternative complement pathway, LPS-coated ELISA, C3 deposition; tested in compound mixtures; inhibition, % at 5 µM; hit rate 0.08% among 62,000;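 active means inhibition above 30% in each of the two pooled mixtures holding the compound, so the lower value exceeds 30%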;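 further: 0% = serum in Mg-EGTA without compound and 100% = EDTA serum blank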
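Medium: diluted human serum in Mg2+-EGTA GVB++. Assay system: human serum complement alternative pathway, C3 deposition onto LPS. Also added: Plate-bound LPS. Technique: Anti-C3 ELISA, OD 450 nm. Measure: percent inhibition. Incubation: 1 h at 37 °C. Dosing: 5 µM each compound, pools of ten, 50 µM per pool.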
PLK1 inh: inhibitors of human PLK1 kinase | recombinant PLK1 kinase, TR-FRET peptide phosphorylation | inhibition, % at 10 µM | hit rate 0.53% among 97,000 | AID 619;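 active means inhibition of 50% or more in the single-concentration screen; inactive means inhibition below 50%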;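 further: 0% = DMSO max control and 100% = H-89 dihydrochloride min control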
* marks the source's active call; other numbers are inactive results; x = no result shown.

SMILES	HePTP inh	PLK1 PBD inh	HEK293 NFkB inh	PTK2B oligo ant	AP ELISA ortho	PLK1 inh
CCc1ccc(NC2=C(Cl)C(=O)N(c3ccc(C)cc3C)C2=O)cc1	-2	x	x	x	x	x
CC(=O)N(Cc1ccco1)C1(C(=O)NC2CCCCC2)CCCCC1	-3	-18	7	-0.6	12	-2
CCOc1cc(/C=C2/C(=N)N3N=C(CC)SC3=NC2=O)ccc1OC(=O)c1cccc([N+](=O)[O-])c1	103*	x	x	x	x	x
Cc1cc(C)nc(N2CCC(C(=O)NCCc3ccc(F)cc3)CC2)n1	-4	-8	52*	-0.2	-12	-3
Cc1ccc(S(=O)(=O)/N=C2\C=C(n3cnc4ccccc43)C(=O)c3ccccc32)cc1	85*	x	x	x	x	x
CCCCNc1c2c3c(cccc3n(C)c1=O)C(=O)c1ccccc1-2	x	-138	x	-2.7	x	-129
Cc1cc(C)c2nc3s/c(=C\c4ccc([N+](=O)[O-])cc4)c(=O)n3c2c1	-6	x	x	x	x	x
COc1ccc(NC(=O)c2oc3ccccc3c2NC(=O)c2ccco2)c(OC)c1	3	-6	15	-2.3	-1	-14
O=C(NCCN1C(=O)C2C3C=CC(C3)C2C1=O)Nc1ccccc1 (centres undefined)	6	11	-8	x	10	67*
CCOC(=O)c1cccc(Nc2nc(-c3cccnc3)nc3ccccc23)c1	x	5	x	-3.6*	x	-19
O=C(NCC1CCCO1)c1ccc2nc(N3CCCCC3)sc2c1 (centres undefined)	5	x	-58	x	10	x
COCCN1C=C(C(=O)OC)C(c2cc(Br)c(OC)c(OC)c2)C(C(=O)OC)=C1	-5	9	9	-3.4*	5	-2
CCN(CC)C(=O)c1sc(NC(=O)c2cc(-c3cccc(C)c3)nc3ccccc23)c(C(=O)OC)c1C	2	x	x	x	x	x
C=CCN1C(=O)N(/C=C/C)c2cccc3cccc1c23	6	-5	1	-3.7*	-1	2
Cc1ccc(OCCOc2ccc(Cl)cc2/C=C2/SC(=S)N(C)C2=O)cc1	-5	x	x	x	x	x
CC(C)COC(=O)n1c(=O)oc2cc(S(=O)(=O)N3CCCCC3)ccc21	6	3	7	-3.5*	12	-9
O=C1N=c2ccccc2=C1c1cc(-c2ccccc2)oc1O	56*	x	x	x	x	x
CCn1c(Cc2cccc3ccccc23)nnc1SCC(=O)Nc1nccs1	x	-6	x	0.39	x	65*
O=C(/C=C/c1ccc2c(c1)OCO2)Nc1ccccn1	1	x	x	x	x	x
Cc1oc(-c2ccccc2F)nc1CS(=O)CC(=O)NCc1cccs1 (centres undefined)	2	-6	14	x	40*	62*
O=C(COc1ccc2ccccc2c1)Nc1cccc(Br)c1	70*	x	x	x	x	x
Cc1ccc(C(=O)NC(NC(=S)Nc2ccccc2)C(Cl)(Cl)Cl)cc1 (centres undefined)	4	x	x	x	x	x
CCc1ccccc1N1C(=O)C2C(c3ccccc3Cl)OC3(C(=O)c4ccccc4C3=O)C2C1=O (centres undefined)	104*	x	x	x	x	x
Nc1nncn1C(=O)c1c(Cl)cccc1Cl	8	-5	17	-0.44	13	7
O=c1c2ccccc2nc(SCc2cn3ccsc3n2)n1-c1ccccc1F	1	2	18	-3.5*	6	-13
SMILES	HePTP inh	PLK1 PBD inh	HEK293 NFkB inh	PTK2B oligo ant	AP ELISA ortho	PLK1 inh
Cc1ccc(C)n1-c1ccc(OCC(=O)O)cc1	104*	x	x	x	x	x
CCOC(=O)C(Cc1ccccc1Cl)(NC(C)=O)C(=O)OCC	-9	x	x	x	x	x
O=C(NCCCCNc1ccc(C(F)(F)F)cc1[N+](=O)[O-])c1ccc(Cl)cc1	-12	x	x	x	x	x
O=C(Nc1nc2ccc3ccccc3c2s1)c1ccc(C(=O)c2ccccc2)cc1	104*	x	x	x	x	x
O=C1C(=O)N(c2cccc(Cl)c2)C(c2ccc([N+](=O)[O-])cc2)/C1=C(\O)c1ccccc1 (centres undefined)	10	x	x	x	x	x
COc1ccc(Cl)cc1S(=O)(=O)N1CCN=C1C	-13	5	18	x	-1	64*
Clc1ccc(Oc2ncnc3oc(-c4ccccc4)cc23)cc1	x	-7	x	0.89	x	-39
Cc1cccc(Nc2ncnc3nc[nH]c23)c1C	-8	-41	0	x	13	56*

Screening results: PubChem, several laboratories
